Data reported in ChEMBL document CHEMBL1125116 (J Med Chem, 1990).

What was measured:
Rattus norvegicus [1] = assay: Biodistribution of [125I]IBF in muscle was determined in rats 2 minutes after intraveneous injection; assay type: ADME, organism-based, Muscle tissue; conditions: in vivo, iv
In short: (§1)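 Male Sprague–Dawley rats (225–300 g) with free access to food and water. Under halothane anesthesia they received [125I]IBF (8–10 μCi in 0.2 mL saline) into the femoral vein. Rats were killed by cardiac excision under halothane at the stated time. Organs were weighed and gamma-counted, and % dose/organ was taken against diluted aliquots of the injectate. Blood was assumed to be 7% of body weight and muscle 40%.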

Rattus norvegicus [2] = assay: Biodistribution of [125I]IBF in heart was determined in rats 2 minutes after intraveneous injection; assay type: ADME, organism-based; conditions: in vivo, iv; in short: as §1
Rattus norvegicus [3] = assay: Biodistribution of [125I]IBF in spleen was determined in rats 15 minutes after intraveneous injection; assay type: ADME, organism-based; conditions: in vivo, iv, 0.25 h; in short: as §1
Rattus norvegicus [4] = assay: Biodistribution of [125I]IBF in thyroid was determined in rats 30 minutes after intraveneous injection; assay type: ADME, organism-based, Thyroid gland; conditions: in vivo, iv, 0.5 h
In short: (§2)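 Male Sprague–Dawley rats (225–300 g) with free access to food and water were anesthetized with halothane. Each received 0.2 mL saline containing 8–10 μCi [125I]IBF into the femoral vein and was killed by cardiac excision under halothane at set times. Organs were weighed and gamma-counted, and uptake was calculated against diluted aliquots of the injected dose.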

Rattus norvegicus [5] = assay: Biodistribution of [125I]IBF in kidney was determined in rats 15 minutes after intraveneous injection; assay type: ADME, organism-based; conditions: in vivo, iv, 0.25 h; in short: as §1
Rattus norvegicus [6] = assay: Biodistribution of [125I]IBF in kidney was determined in rats 60 minutes after intraveneous injection; assay type: ADME, organism-based; conditions: in vivo, iv, 1 h; in short: as §1
Rattus norvegicus [7] = assay: Biodistribution of [125I]IBF in kidney was determined in rats 120 minutes after intraveneous injection; assay type: ADME, organism-based; conditions: in vivo, iv, 2 h; in short: as §1
Rattus norvegicus [8] = assay: Biodistribution of [125I]IBF in thyroid was determined in rats 15 minutes after intraveneous injection; assay type: ADME, organism-based, Thyroid gland; conditions: in vivo, iv, 0.25 h; in short: as §2
Rattus norvegicus [9] = assay: Biodistribution of [125I]IBF in brain was determined in rats 120 minutes after intraveneous injection; assay type: ADME, organism-based; conditions: in vivo, iv, 2 h; in short: as §1
Rattus norvegicus [10] = assay: Biodistribution of [125I]-IBF in heart was determined in rats 30 minutes after intraveneous injection; assay type: ADME, organism-based; conditions: in vivo, iv, 0.5 h; in short: as §1
Rattus norvegicus [11] = assay: Biodistribution of [125I]IBF in striatum was determined in rats 30 minutes after intraveneous injection; assay type: ADME, organism-based; conditions: in vivo, iv, 0.5 h; in short: as §2
Rattus norvegicus [12] = assay: Biodistribution of [125I]IBF in skin was determined in rats 30 minutes after intraveneous injection; assay type: ADME, organism-based, Zone of skin; conditions: in vivo, iv, 0.5 h; in short: as §1
Rattus norvegicus [13] = assay: Biodistribution of [125I]IBF in muscle was determined in rats 30 minutes after intraveneous injection; assay type: ADME, organism-based, Muscle tissue; conditions: in vivo, iv, 0.5 h; in short: as §1
Rattus norvegicus [14] = assay: Biodistribution of [125I]-IBF in heart was determined in rats 120 minutes after intraveneous injection; assay type: ADME, organism-based; conditions: in vivo, iv, 2 h; in short: as §1
Rattus norvegicus [15] = assay: Biodistribution of [125I]IBF in brain/blood was determined in rats 30 minutes after intraveneous injection; assay type: ADME, organism-based; conditions: in vivo, iv, 0.5 h
Rattus norvegicus [16] = assay: Biodistribution of [125I]IBF in brain was determined in rats 15 minutes after intraveneous injection; assay type: ADME, organism-based; conditions: in vivo, iv, 0.25 h; in short: as §1
Rattus norvegicus [17] = assay: Biodistribution of [125I]IBF in kidney was determined in rats 30 minutes after intraveneous injection; assay type: ADME, organism-based; conditions: in vivo, iv, 0.5 h; in short: as §1
Rattus norvegicus [18] = assay: Biodistribution of [125I]IBF in thyroid was determined in rats 2 minutes after intraveneous injection; assay type: ADME, organism-based, Thyroid gland; conditions: in vivo, iv; in short: as §2
Rattus norvegicus [19] = assay: Biodistribution of [125I]IBF in muscle was determined in rats 60 minutes after intraveneous injection; assay type: ADME, organism-based, Muscle tissue; conditions: in vivo, iv, 1 h; in short: as §1
Rattus norvegicus [20] = assay: Biodistribution of [125I]IBF in spleen was determined in rats 60 minutes after intraveneous injection; assay type: ADME, organism-based; conditions: in vivo, iv, 1 h; in short: as §1
Rattus norvegicus [21] = assay: Biodistribution of [125I]IBF in striatum was determined in rats 120 minutes after intraveneous injection; assay type: ADME, organism-based; conditions: in vivo, iv, 2 h
Rattus norvegicus [22] = assay: Biodistribution of [125I]IBF in spleen was determined in rats 2 minutes after intraveneous injection; assay type: ADME, organism-based; conditions: in vivo, iv; in short: as §1
Rattus norvegicus [23] = assay: Biodistribution of [125I]IBF in brain/blood was determined in rats 120 minutes after intraveneous injection; assay type: ADME, organism-based; conditions: in vivo, iv, 2 h
Rattus norvegicus [24] = assay: Biodistribution of [125I]IBF in brain/blood was determined in rats 2 minutes after intraveneous injection; assay type: ADME, organism-based; conditions: in vivo, iv
Rattus norvegicus [25] = assay: Biodistribution of [125I]-IBF in skin was determined in rats 120 minutes after intraveneous injection; assay type: ADME, organism-based, Zone of skin; conditions: in vivo, iv, 2 h; in short: as §1
Rattus norvegicus [26] = assay: Biodistribution of [125I]-IBF in skin was determined in rats 60 minutes after intraveneous injection; assay type: ADME, organism-based, Zone of skin; conditions: in vivo, iv, 1 h; in short: as §1
Rattus norvegicus [27] = assay: Biodistribution of [125I]IBF in kidney was determined in rats 2 minutes after intraveneous injection; assay type: ADME, organism-based; conditions: in vivo, iv; in short: as §1
Rattus norvegicus [28] = assay: Biodistribution of [125I]-IBF in heart was determined in rats 60 minutes after intraveneous injection; assay type: ADME, organism-based; conditions: in vivo, iv, 1 h; in short: as §1
Rattus norvegicus [29] = assay: Biodistribution of [125I]IBF in liver was determined in rats 15 minutes after intraveneous injection; assay type: ADME, organism-based; conditions: in vivo, iv, 0.25 h; in short: as §1
Rattus norvegicus [30] = assay: Biodistribution of [125I]IBF was in skin determined in rats 2 minutes after intraveneous injection; assay type: ADME, organism-based, Zone of skin; conditions: in vivo, iv; in short: as §2

CCN1CCC[C@H]1CNC(=O)c1cc(I)cc2c1OCC2
Dose/organ (Rattus norvegicus [1]): 11.25% | Dose/organ (Rattus norvegicus [2]): 0.81% | Dose/organ (Rattus norvegicus [3]): 0.58% | Dose/organ (Rattus norvegicus [4]): 0.02% | Dose/organ (Rattus norvegicus [5]): 2.92% | Dose/organ (Rattus norvegicus [6]): 1.01% | Dose/organ (Rattus norvegicus [7]): 0.68% | Dose/organ (Rattus norvegicus [8]): 0.03% | Dose/organ (Rattus norvegicus [9]): 0.07% | Dose/organ (Rattus norvegicus [10]): 0.11% | Dose/organ (Rattus norvegicus [11]): 0.66% | Dose/organ (Rattus norvegicus [12]): 5.34% | Dose/organ (Rattus norvegicus [13]): 9% | Dose/organ (Rattus norvegicus [14]): 0.02% | Dose/organ (Rattus norvegicus [15]): 2.26 | Dose/organ (Rattus norvegicus [16]): 0.54% | Dose/organ (Rattus norvegicus [17]): 1.58% | Dose/organ (Rattus norvegicus [18]): 0.06% | Dose/organ (Rattus norvegicus [19]): 4.97% | Dose/organ (Rattus norvegicus [20]): 0.09% | Dose/gram (Rattus norvegicus [21]): 0.444 % dose/g | Dose/organ (Rattus norvegicus [22]): 0.96% | Dose/organ (Rattus norvegicus [23]): 1.53 | Dose/organ (Rattus norvegicus [24]): 2.64 | Dose/organ (Rattus norvegicus [25]): 1.18% | Dose/organ (Rattus norvegicus [26]): 2.38% | Dose/organ (Rattus norvegicus [27]): 7.58% | Dose/organ (Rattus norvegicus [28]): 0.05% | Dose/organ (Rattus norvegicus [29]): 16.16% | Dose/organ (Rattus norvegicus [30]): 8.54%
